Test results: ChEMBL document CHEMBL1153936, “Synthesis and pharmacological evaluation of (2-oxaadamant-1-yl)amines” (Bioorg Med Chem, 2009)
Activity calls are given as the source filed them. The rule behind the calls is not given here.

Experiments:
[1] = Antagonist activity against glutamate receptor in rat cerebellar granule neurons assessed as inhibition of glutamate-induced increase in intracellular calcium level by Fura-2 AM dye based fluorimetry; format: functional, cell-based
Method in brief: (§1)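 Primary cerebellar granule neurons were grown on poly-L-lysine-coated glass coverslips and used after 7–14 days in vitro. Cells were loaded with 6 μM Fura-2 AM for 45 min. Fluorometry was done in Locke-Hepes buffer at 37 °C with mild agitation, recorded over 1200 s. Cells were stimulated with NMDA or glutamate at 100 μM plus 10 μM glycine. Test compound was then added at cumulative rising concentrations. IC50 came from variable-slope nonlinear regression of % inhibition. Values are means ± SEM, n ≥ 3 separate experiments on three culture batches.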

Glutamate NMDA receptor = assay: Antagonist activity against NMDA receptor in rat cerebellar granule neurons assessed as inhibition of NMDA -induced increase in intracellular calcium level by Fura-2 AM dye based fluorimetry; format: functional, cell-based; method in brief: as §1
Trypanosoma brucei [2] = assay: Antitrypanosomal activity against Trypanosoma brucei 427 assessed as parasite growth inhibition up to 5 mg/mL after 48 hrs; format: functional, organism-based
Trypanosoma brucei [3] = assay: Antitrypanosomal activity against Trypanosoma brucei 427 assessed as parasite growth inhibition after 48 hrs; format: functional, organism-based; details: Trypanosoma brucei, 427, 48 h
Human alphaherpesvirus 1 = assay: Antiviral activity against HSV1 assessed as inhibition of viral replication; format: functional, organism-based
Method in brief: (§2)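 Cell-culture virus replication assays. Inhibition of viral replication and compound cytotoxicity were scored by microscopic examination, then confirmed by a colorimetric MTS cell viability assay.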

Human alphaherpesvirus 2 = assay: Antiviral activity against HSV2 assessed as inhibition of viral replication; format: functional, organism-based; method in brief: as §2
Vaccinia virus = assay: Antiviral activity against Vaccinia virus assessed as inhibition of viral replication; format: functional, organism-based; details: Orthopoxvirus vaccinia
Method in brief: (§3)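 Cell-culture virus replication assay. Inhibition of virus-induced effects and compound cytotoxicity were scored by microscopic examination and confirmed by colorimetric MTS cell-viability readout.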

Feline coronavirus = assay: Antiviral activity against Feline coronavirus assessed as inhibition of viral replication; format: functional, organism-based; method in brief: as §2
Human respirovirus 3 = assay: Antiviral activity against parainfluenza virus 3 assessed as inhibition of viral replication; format: functional, organism-based; method in brief: as §2
[4] = tested on: Respiratory syncytial virus; assay: Antiviral activity against Respiratory syncytial virus assessed as inhibition of viral replication; format: functional, organism-based; method in brief: as §2
[5] = tested on: Vesicular stomatitis virus; assay: Antiviral activity against Vesicular stomatitis virus assessed as inhibition of viral replication; format: functional, organism-based; method in brief: as §3
Sindbis virus = assay: Antiviral activity against Sindbis virus assessed as inhibition of viral replication; format: functional, organism-based; method in brief: as §2
Punta Toro virus = assay: Antiviral activity against Punta Toro virus assessed as inhibition of viral replication; format: functional, organism-based; method in brief: as §2
Coxsackievirus B4 = assay: Antiviral activity against Coxsackievirus B4 assessed as inhibition of viral replication; format: functional, organism-based; method in brief: as §2
[6] = tested on: Mammalian orthoreovirus 1; assay: Antiviral activity against Reovirus 1 assessed as inhibition of viral replication; format: functional, organism-based; method in brief: as §2
Influenza A virus = assay: Antiviral activity against Influenza A virus (A/Puerto Rico/8/34(H1N1)) assessed as inhibition of viral replication; format: functional, organism-based; details: A/Puerto Rico/8/1934(H1N1); method in brief: as §3
Influenza A virus H3N2 = assay: Antiviral activity against Influenza A virus (A/Hong Kong/7/1987(H3N2)) assessed as inhibition of viral replication; format: functional, organism-based; method in brief: as §3
Influenza B virus = assay: Antiviral activity against Influenza B virus (B/Hong Kong/05/1972) assessed as inhibition of viral replication; format: functional, organism-based; method in brief: as §3

CN(CCc1ccccc1)C12CC3CC(CC(C3)O1)C2
IC50 [1]: > 500 µM | IC50 (Glutamate NMDA receptor): > 200 µM | Activity (Trypanosoma brucei [2]): inactive

CCC12CC3CC(C1)CC(N(C)C)(C3)O2
IC50 [1]: 106 µM | IC50 (Glutamate NMDA receptor): 55 µM | IC50 (Trypanosoma brucei [3]): 10.9 µM | IC90 (Trypanosoma brucei [3]): 15.5 µM

NC12CC3CC(C1)CC(c1ccccc1)(C3)O2
IC50 [1]: 350 µM | IC50 (Glutamate NMDA receptor): 226 µM | Activity (Human alphaherpesvirus 1): inactive | Activity (Human alphaherpesvirus 2): inactive | Activity (Vaccinia virus): inactive | Activity (Feline coronavirus): inactive | Activity (Human respirovirus 3): inactive | Activity [4]: inactive | Activity [5]: inactive | Activity (Sindbis virus): inactive | Activity (Punta Toro virus): inactive | Activity (Coxsackievirus B4): inactive | Activity [6]: inactive | Activity (Influenza A virus): inactive | Activity (Influenza A virus H3N2): inactive | Activity (Influenza B virus): inactive

CCC12CC3CC(CC(N)(C3)O1)C2
IC50 [1]: 223 µM | IC50 (Glutamate NMDA receptor): 83 µM

CC12CC3CC(C1)CC(N)(C3)O2
IC50 [1]: > 500 µM | IC50 (Glutamate NMDA receptor): > 200 µM

NC12CC3CC(CC(C3)C1)C2 [AMANTADINE]
IC50 (Trypanosoma brucei [3]): > 130 µM

CN(C)C12CC3CC(CC(C)(C3)O1)C2
IC50 [1]: > 500 µM | IC50 (Glutamate NMDA receptor): > 200 µM | IC50 (Trypanosoma brucei [3]): 3.97 µM | IC90 (Trypanosoma brucei [3]): 6.82 µM

CCC12CC3CC(C1)CC(NCc1ccccc1)(C3)O2
IC50 [1]: > 500 µM | IC50 (Glutamate NMDA receptor): > 200 µM

NNC12CC3CC(C1)CC(c1ccccc1)(C3)O2
IC50 [1]: > 500 µM

CNC12CC3CC(CC(C3)O1)C2
IC50 [1]: > 500 µM | IC50 (Glutamate NMDA receptor): > 200 µM | Activity (Human alphaherpesvirus 1): inactive | Activity (Human alphaherpesvirus 2): inactive | Activity (Vaccinia virus): inactive | Activity (Feline coronavirus): inactive | Activity (Human respirovirus 3): inactive | Activity [4]: inactive | Activity [5]: inactive | Activity (Sindbis virus): inactive | Activity (Punta Toro virus): inactive | Activity (Coxsackievirus B4): inactive | Activity [6]: inactive | Activity (Influenza A virus): inactive | Activity (Influenza A virus H3N2): inactive | Activity (Influenza B virus): inactive | Activity (Trypanosoma brucei [2]): inactive

NC12CC3CC(C1)CC(C1CCCCC1)(C3)O2
IC50 [1]: > 500 µM | IC50 (Glutamate NMDA receptor): 94 µM | Activity (Human alphaherpesvirus 1): inactive | Activity (Human alphaherpesvirus 2): inactive | Activity (Vaccinia virus): inactive | Activity (Feline coronavirus): inactive | Activity (Human respirovirus 3): inactive | Activity [4]: inactive | Activity [5]: inactive | Activity (Sindbis virus): inactive | Activity (Punta Toro virus): inactive | Activity (Coxsackievirus B4): inactive | Activity [6]: inactive | Activity (Influenza A virus): inactive | Activity (Influenza A virus H3N2): inactive | Activity (Influenza B virus): inactive
